Only some compounds are listed: those with a hit (about 4.5% of all), similar ones and a draw of the others.
TAAR1 antagonist: human TAAR1 antagonists, primary screen, Fluo-8 calcium fluorescence, CHO RD-HGA16 cells; inhibition, % at 3 µM; antagonist; hit rate 1.5% among 360,000;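 active = inhibition above a per-plate cutoff, the mean inhibition of test compounds on that plate plus 3 SD, cut at about 49% in these data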;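 note: 0% = DMSO plus EC80 beta-PEA response and 100% = DMSO alone without agonist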
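Assay system: RD-HGA16 CHO cells with stable hTAAR1 and Gα16 / Reagent: EC80 β-phenethylamine stimulus / Doses: 3 µM, single point / Timing: dye loading 75 min at 37 °C, then 30 min room temperature / Measured by: Fluo-8 intracellular calcium dye fluorescence, real-time kinetic reads / Controls: vehicle wells and EC80 agonist wells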
GPR7 antag: GPR7 receptor antagonists, primary screen, cell-based, fluorescence, single concentration | Neuropeptides B/W receptor type 1 (Homo sapiens), P48145 | GPR7-expressing cells, fluorescence antagonist assay | inhibition, % at 4.4 µM | hit rate 1.1% among 290,000; in the data active = inhibition above about 16%, passing the limit was not always enough;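 note: cells stimulated with the agonist NPW; 0% = agonist with vehicle and 100% = vehicle without agonist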
OX1R antag-1: OX1R (HCRTR1) antagonists, primary screen, fluorescence, CHO/OX1R cells, Fluo-8 calcium, orexin A; Orexin/Hypocretin receptor type 1 (Homo sapiens), O43613; Fluo-8 calcium fluorescence; inhibition, % at 5 µM; hit rate 0.43% among 330,000;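 active = inhibition above its plate's threshold, mean inhibition of all tested compounds on the plate plus 3 SD, cut at about 37% in these data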;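 note: 0% = orexin A challenge wells and 100% = SB-334867-A antagonist wells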
Target sequence (O43613 whole entry, looked up): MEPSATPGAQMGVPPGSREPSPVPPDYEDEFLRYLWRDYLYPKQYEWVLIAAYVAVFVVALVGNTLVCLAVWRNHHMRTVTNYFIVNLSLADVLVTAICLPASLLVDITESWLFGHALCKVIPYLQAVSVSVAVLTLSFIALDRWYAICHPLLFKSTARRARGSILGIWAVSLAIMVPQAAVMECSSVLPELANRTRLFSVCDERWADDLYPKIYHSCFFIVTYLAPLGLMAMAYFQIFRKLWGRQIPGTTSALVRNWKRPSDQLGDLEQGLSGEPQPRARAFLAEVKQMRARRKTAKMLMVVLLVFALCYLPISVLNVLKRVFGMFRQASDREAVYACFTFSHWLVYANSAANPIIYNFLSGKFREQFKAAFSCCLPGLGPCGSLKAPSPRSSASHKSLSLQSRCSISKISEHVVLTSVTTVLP
CHO parental Ca: ATP-evoked calcium signal inhibitors, parental CHO, primary screen, counter-screen for OX1R antagonist project, cell-based, fluorescence, Fluo-8 calcium dye; parental CHO-K1, ATP-induced calcium, Fluo-8 fluorescence; inhibition, % at 5.6 µM; hit rate 0.63% among 330,000;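 active = inhibition above that plate's mean sample inhibition plus 3 SD, cut at about 26% in these data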;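 note: 0% = ATP-challenged DMSO wells and 100% = DMSO wells without ATP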
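Assay system – parental CHO cells · Reagent – ATP stimulus · Detection – intracellular calcium via Fluo-8 no-wash fluorescent dye · Evaluation – percent inhibition of ATP-evoked calcium rise, normalized to controls · Controls – ATP wells versus no-ATP DMSO wells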
TAAR1 ag: human TAAR1 agonists, primary screen, Fluo-8 calcium fluorescence, CHO RD-HGA16 cells; Trace amine-associated receptor 1 (Homo sapiens), Q96RJ0; vehicle wells 0%, saturating PEA agonist 100%; activation, % at 3 µM; hit rate 0.99% among 360,000; AID 624467, 2012;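 active = activation above the mean activation of all test compounds in the run plus 3 SD, cut at about 38% in these data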
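test system = CHO RD-HGA16 cells carrying human TAAR1 plus Gα16 | schedule = 17-24 h seeding, 75 min 37 °C dye, 30 min RT | compound dosing = 3 µM single concentration | control set = DMSO and PEA EC100 | replicates = n 1 | signal = Fluo-8 fluorescence, 5 s baseline then 140 s kinetic read | measure = percent activation vs PEA EC100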
OX1R antag-2: antagonists of human orexin 1 receptor (OX1R); Orexin/Hypocretin receptor type 1 (Homo sapiens), O43613; OX1R-expressing cells, FRET antagonist read-out; inhibition, % at 6.6 µM; hit rate 1.8% among 330,000; in the data active = inhibition mostly above about 38%, no sharp cut-off; inactive = mostly below about 40%;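 note: 0% = agonist challenge alone and 100% = reference antagonist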
OX1R HTRF conf: OX1R (HCRTR1) antagonists, confirmation, cell-based, HTRF | shares compounds with OX1R antag-2 | OX1R-expressing cells, HTRF antagonist assay | inhibition, % at 6.6 µM | hit rate 49% among 1,800 | AID 492964, 2010; in the data active = inhibition above about 55%;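 note: CHO cells expressing OX1R stimulated with orexin A at about EC80; 0% = agonist challenge alone and 100% = reference antagonist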
CHO-K1 HTRF cnt: signal inhibition in parental CHO-K1 cells, counter-screen for OX1R antagonist project, cell-based, HTRF; shares compounds with OX1R antag-2; HTRF counterscreen; inhibition, % at 6.6 µM; hit rate 48% among 1,800; AID 493232, 2011; in the data active = inhibition above about 17%;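 note: 0% = agonist challenge with vehicle and 100% = vehicle alone without agonist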
Numbers without * were called inactive; · = not tested or not shown.

SMILES | TAAR1 antagonist | GPR7 antag | OX1R antag-1 | CHO parental Ca | TAAR1 ag | OX1R antag-2 | OX1R HTRF conf | CHO-K1 HTRF cnt
Cn1cc(/C=N\O)nc2c(=O)n(-c3ccccc3)c(=O)nc1-2 | 4 | -7 | -2 | -7 | 3 | 78* | 68* | 89*
O=C1CN(S(=O)(=O)c2ccc([N+](=O)[O-])cc2)CC(=O)N1 | -1 | -3 | -7 | -8 | 1 | 77* | 40 | 66*
O=C(Nc1ccc(F)c(Cl)c1)[C@@H]1O[C@H](CO)[C@H](O)[C@H](O)[C@H]1O | -1 | · | · | · | 2 | · | · | ·
Cc1ccc(NC(=O)c2ccncc2)cc1[N+](=O)[O-] | -4 | -1 | -1 | -17 | 3 | 105* | 32 | 32*
O=Nc1c(O)n(Cc2ccc(Cl)cc2)c2ccccc12 | 4 | 8 | -18 | -21 | 12 | 7 | · | ·
CSc1nncn1/N=C/c1ccc([N+](=O)[O-])cc1 | -10 | -14 | -1 | -5 | 15 | 90* | 46 | 46*
COc1ccc(OC)c(CCNC(=O)Cn2nc(C)c3c(C)n(-c4ccc(C)cc4)nc3c2=O)c1 | -5 | -4 | -19 | -22 | 5 | 13 | · | ·
O=C(O/N=C\c1ccc(N2CCCCC2)c([N+](=O)[O-])c1)c1cccc(C(F)(F)F)c1 | 10 | -10 | -14 | -9 | -3 | 6 | · | ·
CC(=O)Nc1ccc(NC(=O)C(C)OC(=O)c2ccc(S(=O)(=O)N3CCCCCC3)cc2)cc1 (stereo not drawn) | -1 | · | -2 | -10 | 2 | 15 | · | ·
CCn1c(SCc2nc(-c3cccs3)no2)nnc1-c1c[nH]c2ccccc12 | 50* | 14 | 10 | -25 | 18 | 81* | 43 | 3
CCCN1CCN(c2ccc([N+](=O)[O-])cc2C#N)CC1 | 8 | 2 | -19 | -13 | 3 | 83* | 39 | 46*
COc1ccc(NC(=O)c2nc(S(=O)(=O)Cc3cccc(C)c3)ncc2Cl)c(OC)c1 | -1 | 1 | -23 | -13 | 0 | 15 | · | ·
CCOC(=O)/C(C#N)=C\C=C1C=CN(C)C=C1 | 21 | -3 | 3 | 6 | 25 | 100* | 51 | 62*
CCOCCCn1c(=N)c(C(N)=S)cc2c(=O)n3cccc(C)c3nc21 | 4 | -9 | -13 | -25 | 3 | 87* | 48 | 42*
O=C(O)c1ccc(-c2nnn(Cc3cccc(C(F)(F)F)c3)n2)cc1 | -21 | 3 | -7 | 2 | 1 | 11 | · | ·
O=C(O)c1c2c(nc3ccccc13)/C(=C/c1c(F)cccc1F)CCC2 | -10 | 12 | 9 | 1 | -1 | 113* | 45 | 18*
COc1ccccc1-c1noc(CCC(=O)Nc2cccnc2)n1 | 4 | · | · | · | 1 | · | · | ·
CCOC(=O)c1nnn(-c2ccc([N+](=O)[O-])cc2[N+](=O)[O-])c1C | 11 | -3 | -6 | -20 | 5 | 143* | 46 | 73*
COc1ccc(-c2cnc3nc[nH]c(=O)c3n2)cc1 | -2 | -13 | 2 | 8 | 5 | 197* | 56* | 90*
O=C(C(Br)=Cc1ccccc1)c1ccccc1 | -4 | · | · | · | 2 | · | · | ·
C[C@@H]1CN(S(=O)C(C)(C)C)[C@H](CCO)/C1=C\c1ccccc1 (stereo partly drawn) | 5 | · | · | · | 0 | · | · | ·
CC(C)c1ccc(CCNC(=O)c2cccc(S(=O)(=O)N3CCN(C)CC3)c2)cc1 | -25 | -22 | -41 | -19 | 13 | -12 | · | ·
Cc1ccc(CNC(=O)c2ccc([N+](=O)[O-])o2)cc1 | 3 | 15 | -20 | 0 | 3 | 78* | 23 | 33*
